Test [1] has as its system Rattus norvegicus. The test is described as follows: In vivo hypolipidemic activity, expressed as percent decrease in Triglyceride in rat, at dosage of 100 mg for 7 days. The test is classed as functional. In outline:
(§1)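 Male Sprague-Dawley rats, 4 weeks old, kept on CE-2 chow for at least 1 week, then grouped (generally five per group). Compound was mixed into CE-2 powder and fed ad libitum for the stated period; controls received plain CE-2 powder. Diet level is given as mg/100 g (mg%), about equal to mg/kg/day. Total serum triglyceride was measured by the Ryan and Rasho method and reported as percent depression versus control group mean. Significance was p < 0.05.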

For test [2], the species on record is Rattus norvegicus. The test is described as follows: Hypolipidemic activity expressed as percentage decrease in triglyceride in rat, at dosage of 50 mg for 7 days. In kind it is functional. In outline: as §1
For test [3], the species on record is Rattus norvegicus. The experiment in a line: Hypolipidemic activity, expressed as percent decrease in serum cholesterol in rat, at dosage of 100 mg for 7 days by Zak et al method. The test is classed as functional. In outline:
(§2)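 Male Sprague-Dawley rats, 4 weeks old, kept on CE-2 chow for at least 1 week, then grouped (generally five per group). Compound was mixed into CE-2 powder and fed ad libitum for the stated period; controls received plain CE-2 powder. Diet level is given as mg/100 g (mg%), about equal to mg/kg/day. Total serum cholesterol was measured by the Zak et al. method and reported as percent depression versus control group mean. Significance was p < 0.05.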

Test [4] deals with Rattus norvegicus. The test is described as follows: In vivo hypolipidemic activity, expressed as percent decrease in serum cholesterol in rat, at dosage of 20 mg for 7 days. The test is classed as functional. In outline:
as §2

The species named for test [5] is Rattus norvegicus. The experiment in a line: Tested for the hypolipidemic activity, expressed as percent decrease in serum cholesterol in rat, at dosage of 50 mg for 7 days. The test is classed as functional. In outline:
as §2

The test system of test [6] is Rattus norvegicus. The test is described as follows: In vivo hypolipidemic activity, expressed as percent decrease in serum triglyceride in rat, at dosage of 20 mg for 7 days.
Test [7] is filed under the species Rattus norvegicus. The experiment in a line: Tested for the hypolipidemic activity, expressed as percent decrease in Triglyceride in rat, at dosage of 100 mg for 3 days by Ryan and Rasho method. The test is classed as functional. In outline:
as §1

The species named for test [8] is Rattus norvegicus. The test is described as follows: Tested for the hypolipidemic activity, expressed as percent decrease in serum cholesterol in rat, at dosage of 100 mg for 3 days by Zak et al method. The test is classed as functional. In outline: as §2
Test [9] is filed under the species Rattus norvegicus. The experiment in a line: Tested for the hypolipidemic activity, expressed as percent decrease in Triglyceride in rat, at dosage of 100 mg for 6 days by Ryan and Rasho method. The test is classed as functional. In outline: as §1
The species named for test [10] is Rattus norvegicus. The experiment in a line: Tested for the hypolipidemic activity, expressed as percent decrease in serum cholesterol in rat, at dosage of 100 mg for 6 days by Zak et al method. In kind it is functional. In outline:
as §2

The species named for test [11] is Rattus norvegicus. The test is described as follows: Tested for the hypolipidemic activity, expressed as percent decrease in Triglyceride in rat, at dosage of 10 mg for 7 days by Ryan and Rasho method. In kind it is functional. In outline: as §1
For test [12], the species on record is Rattus norvegicus. The experiment in a line: Tested for the hypolipidemic activity, expressed as percent decrease in serum cholesterol in rat, at dosage of 10 mg for 7 days by Zak et al method. The test is classed as functional. In outline: as §2
The species named for test [13] is Rattus norvegicus. The experiment in a line: Tested for the hypolipidemic activity, expressed as percent decrease in Triglyceride in rat, at dosage of 100 mg for 5 days by Ryan and Rasho method. In kind it is functional. In outline:
as §1

The species named for test [14] is Rattus norvegicus. The test is described as follows: Tested for the hypolipidemic activity, expressed as percent decrease in serum cholesterol in rat, at dosage of 100 mg for 5 days by Zak et al method. In kind it is functional. In outline: as §2
The species named for test [15] is Rattus norvegicus. The experiment in a line: tested for the hypolipidemic activity, expressed as percent decrease in Triglyceride in rat, at dosage of 50 mg for 3 days by Ryan and Rasho method. The test is classed as functional. In outline: as §1
Test [16] is filed under the species Rattus norvegicus. The experiment in a line: tested for the hypolipidemic activity, expressed as percent decrease in serum cholesterol in rat, at dosage of 10 mg for 7 days by Zak et al method. In kind it is functional. In outline:
as §2

For test [17], the species on record is Rattus norvegicus. The test is described as follows: tested for the hypolipidemic activity, expressed as percent decrease in serum cholesterol in rat, at dosage of 50 mg for 3 days by Zak et al method. The test is classed as functional. In outline:
as §2

The species entered for test [18] is Rattus norvegicus. The experiment in a line: tested for the hypolipidemic activity, expressed as percent decrease in Triglyceride in rat, at dosage of 10 mg for 7 days by Ryan and Rasho method. In kind it is functional. In outline: as §1
The species entered for test [19] is Rattus norvegicus. The test is described as follows: Tested for the hypolipidemic activity, expressed as percent decrease in Triglyceride in rat, at dosage of 30 mg for 7 days by Ryan and Rasho method. In kind it is functional. In outline: as §1
The species named for test [20] is Rattus norvegicus. The test is described as follows: Tested for the hypolipidemic activity, expressed as percent decrease in serum cholesterol in rat, at dosage of 30 mg for 7 days by Zak et al method. The test is classed as functional. In outline: as §2

`CCCCCCCCCCCCCCOc1ccc(/C=C(\C)C(=O)O)cc1`: the Decrease in the test with Rattus norvegicus [1] is reported as 45%; in the test filed under Rattus norvegicus [2] it was 26%; in the test filed under Rattus norvegicus [3] it was 16%; in the test with Rattus norvegicus [4], 12%; in the test listed under Rattus norvegicus [5], 17%; with Rattus norvegicus [6], 38%.

`CCCCCCCCCCCCCCCCOc1ccc(/C=C(\C)C(=O)OCCCCl)cc1`: the Decrease is 25% in the test filed under Rattus norvegicus [7] and 17% in the test listed under Rattus norvegicus [8].

As for `C/C(=C\c1ccccc1)C(=O)OCC(O)CO` (centres undefined), the Decrease in the test listed under Rattus norvegicus [7] turned out to be 22%; in the test listed under Rattus norvegicus [8] it was 10%.

Turning to `CCCCCCCCCCCCCCCCOc1ccc(/C=C/C(=O)OCCCO)cc1`, the Decrease in the test filed under Rattus norvegicus [7] and in the test listed under Rattus norvegicus [8] was 16% throughout.

For `CCCCCCCCCCCCCCCCOc1ccc(/C=C(\C)C(=O)OCCO)cc1`, the Decrease is 59% in the test listed under Rattus norvegicus [7] and 13% in the test listed under Rattus norvegicus [8].

Regarding `CCCCCCCCOc1ccc(/C=C/C(=O)OCC(O)CO)cc1` (centres undefined), the Decrease is 15% in the test filed under Rattus norvegicus [9] and 7% in the test filed under Rattus norvegicus [10].

On to `CCCCOc1ccc(/C=C/C(=O)OCC(O)CO)cc1` (centres undefined), for which the Decrease stood at 15% in the test filed under Rattus norvegicus [9] and 7% in the test listed under Rattus norvegicus [10].

As to `CCCCCCCCCCCCCCCCOc1ccc(/C=C/C(=O)O)cc1`, the values for the Decrease in the test filed under Rattus norvegicus [11], in the test listed under Rattus norvegicus [12] and with Rattus norvegicus [4] were 2%, 7% and 2%, respectively.

Consider `C=C(C)C(=O)OCCOC(=O)/C=C/c1ccc(OCCCCCCC/C=C/CCCCCCCCC)cc1`, for which the Decrease was 21% in the test filed under Rattus norvegicus [13] and -13% in the test listed under Rattus norvegicus [14].

For `CCCCCCCCCCCCCCCCOc1ccc(/C=C(\C)C(=O)OCCCO)cc1`, the Decrease was 43% in the test filed under Rattus norvegicus [7] and 6% in the test filed under Rattus norvegicus [8].

For `C=C(C)C(=O)OCCOC(=O)/C(C)=C/c1ccc(OCCCCCCCCCCCCCCCC)cc1`, the Decrease was 27% in the test listed under Rattus norvegicus [15]; 62% with Rattus norvegicus [1]; 35% in the test listed under Rattus norvegicus [3]; 13% in the test on Rattus norvegicus [4]; 3% in the test listed under Rattus norvegicus [16]; 25% in the test listed under Rattus norvegicus [17]. Also, the Decrease was 10% in the test filed under Rattus norvegicus [18] and 12% with Rattus norvegicus [6].

With `C=CCOc1ccc(/C=C/C(=O)OCC(O)CO)cc1` (centres undefined), the Decrease in the test filed under Rattus norvegicus [7] is given as -14%; in the test listed under Rattus norvegicus [8], 12%.

As to `COc1ccc(/C=C/C(=O)OCC(O)CO)cc1` (centres undefined), the Decrease in the test listed under Rattus norvegicus [9] came to 31%; in the test filed under Rattus norvegicus [10] it was 4%.

For the molecule `C=CCOc1ccc(/C=C/C(=O)O)cc1`, the Decrease is listed as -16% in the test filed under Rattus norvegicus [19] and 0% in the test listed under Rattus norvegicus [20].

As to `C=C(C)C(=O)OCCOC(=O)/C=C/c1ccc(OCCCCCCCCCCCCCCCC)cc1`, the Decrease in the test with Rattus norvegicus [1] is given as 65%; in the test listed under Rattus norvegicus [2], 42%; in the test filed under Rattus norvegicus [3], 27%; in the test with Rattus norvegicus [4], 16%; in the test listed under Rattus norvegicus [16], 5%; in the test filed under Rattus norvegicus [18], 15%. In addition, the Decrease in the test filed under Rattus norvegicus [5] is 13%; in the test with Rattus norvegicus [6], 38%.

As for `CCCCCCCCCCCCCCCCOc1ccc(/C=C/C(=O)OCCCOC(=O)/C=C/c2ccc(OCCCCCCCCCCCCCCCC)cc2)cc1`, the Decrease in the test listed under Rattus norvegicus [7] is -2%; in the test filed under Rattus norvegicus [8], 8%.

The values are drawn from ChEMBL document CHEMBL1121524, “Studies of hypolipidemic agents. 1. Synthesis and hypolipidemic activities of alkoxycinnamic acid derivatives” (1980).
